Experimental data reported in ChEMBL document CHEMBL1156163, “(18)F Labeled benzimidazole derivatives as potential radiotracer for positron emission tomography (PET) tumor imaging” (Bioorg Med Chem, 2010).

Experiments:
[1] = test system: Heart; experiment: Biodistribution in mouse S180 cells xenografted Kunming mouse heart at 10 to 20 uCi, iv after 5 mins by gamma counting; type: ADME, organism-based, CCRF S-180; conditions: in vivo
[2] = Ratio of drug uptake in tumor to muscle of mouse S180 cells xenografted Kunming mouse at 10 to 20 uCi, iv after 5 mins by gamma counting; type: ADME, organism-based, CCRF S-180; conditions: in vivo
[3] = test system: Heart; experiment: Biodistribution in mouse S180 cells xenografted Kunming mouse heart at 10 to 20 uCi, iv after 15 mins by gamma counting; type: ADME, organism-based, CCRF S-180; conditions: in vivo, 0.25 h
[4] = test system: Kidney; experiment: Biodistribution in mouse S180 cells xenografted Kunming mouse kidney at 10 to 20 uCi, iv after 30 mins by gamma counting; type: ADME, organism-based, CCRF S-180; conditions: in vivo, 0.5 h
[5] = test system: Heart; experiment: Biodistribution in mouse S180 cells xenografted Kunming mouse heart at 10 to 20 uCi, iv after 60 mins by gamma counting; type: ADME, organism-based, CCRF S-180; conditions: in vivo, 1 h
[6] = test system: Lung; experiment: Biodistribution in mouse S180 cells xenografted Kunming mouse lung at 10 to 20 uCi, iv after 5 mins by gamma counting; type: ADME, organism-based, CCRF S-180; conditions: in vivo
[7] = test system: Liver; experiment: Biodistribution in mouse S180 cells xenografted Kunming mouse liver at 10 to 20 uCi, iv after 30 mins by gamma counting; type: ADME, organism-based, CCRF S-180; conditions: in vivo, 0.5 h
[8] = test system: Kidney; experiment: Biodistribution in mouse S180 cells xenografted Kunming mouse kidney at 10 to 20 uCi, iv after 60 mins by gamma counting; type: ADME, organism-based, CCRF S-180; conditions: in vivo, 1 h
[9] = Biodistribution in mouse S180 cells xenografted Kunming mouse tumor at 10 to 20 uCi, iv after 5 mins by gamma counting; type: ADME, organism-based, Neoplasm, CCRF S-180; conditions: in vivo
[10] = test system: Muscle tissue; experiment: Biodistribution in mouse S180 cells xenografted Kunming mouse muscle at 10 to 20 uCi, iv after 15 mins by gamma counting; type: ADME, organism-based, CCRF S-180; conditions: in vivo, 0.25 h
[11] = test system: Liver; experiment: Biodistribution in mouse S180 cells xenografted Kunming mouse liver at 10 to 20 uCi, iv after 60 mins by gamma counting; type: ADME, organism-based, CCRF S-180; conditions: in vivo, 1 h
[12] = Ratio of drug uptake in tumor to brain of mouse S180 cells xenografted Kunming mouse at 10 to 20 uCi, iv after 60 mins by gamma counting; type: ADME, organism-based, CCRF S-180; conditions: in vivo, 1 h
[13] = test system: Kidney; experiment: Biodistribution in mouse S180 cells xenografted Kunming mouse kidney at 10 to 20 uCi, iv after 120 mins by gamma counting; type: ADME, organism-based, CCRF S-180; conditions: in vivo, 2 h
[14] = test system: Liver; experiment: Biodistribution in mouse S180 cells xenografted Kunming mouse liver at 10 to 20 uCi, iv after 120 mins by gamma counting; type: ADME, organism-based, CCRF S-180; conditions: in vivo, 2 h
[15] = Ratio of drug uptake in tumor to brain of mouse S180 cells xenografted Kunming mouse at 10 to 20 uCi, iv after 5 mins by gamma counting; type: ADME, organism-based, CCRF S-180; conditions: in vivo
[16] = test system: Heart; experiment: Biodistribution in mouse S180 cells xenografted Kunming mouse heart at 10 to 20 uCi, iv after 120 mins by gamma counting; type: ADME, organism-based, CCRF S-180; conditions: in vivo, 2 h
[17] = Octanol-water partition coefficient, log P at pH 7.4 after 5 mins; type: physicochemical
Summary of the method: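 Shake-flask partition using 2.5 mL n-octanol and 2.5 mL 0.01 M PBS pH 7.4, with 0.01 mL radioactive sample added. Mixed vigorously for 5 min at room temperature, then centrifuged. Radioactivity counted in 0.01 mL of each phase.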

[18] = test system: Stomach; experiment: Biodistribution in mouse S180 cells xenografted Kunming mouse stomach at 10 to 20 uCi, iv after 15 mins by gamma counting; type: ADME, organism-based, CCRF S-180; conditions: in vivo, 0.25 h
Summary of the method: (§1)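 Female Kunming mice with subcutaneous S180 tumors (5 × 10^6 cells into right front flank, no anesthesia), used 7–14 days after inoculation at 18–22 g. Tracer in saline (10–20 µCi, 100 µL) given by tail vein; mice killed at 5, 15, 30, 60 and 120 min. Tissues excised, blotted, weighed and gamma-counted with decay correction. Reported as %ID/g, mean ± SD, n = 4.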

[19] = test system: Stomach; experiment: Biodistribution in mouse S180 cells xenografted Kunming mouse stomach at 10 to 20 uCi, iv after 120 mins by gamma counting; type: ADME, organism-based, CCRF S-180; conditions: in vivo, 2 h; summary of the method: as §1
[20] = test system: Stomach; experiment: Biodistribution in mouse S180 cells xenografted Kunming mouse stomach at 10 to 20 uCi, iv after 60 mins by gamma counting; type: ADME, organism-based, CCRF S-180; conditions: in vivo, 1 h; summary of the method: as §1
[21] = test system: Stomach; experiment: Biodistribution in mouse S180 cells xenografted Kunming mouse stomach at 10 to 20 uCi, iv after 30 mins by gamma counting; type: ADME, organism-based, CCRF S-180; conditions: in vivo, 0.5 h; summary of the method: as §1
[22] = Ratio of drug uptake in tumor to blood of mouse S180 cells xenografted Kunming mouse at 10 to 20 uCi, iv after 30 mins by gamma counting; type: ADME, organism-based, CCRF S-180; conditions: tumour, 0.5 h
[23] = test system: Stomach; experiment: Biodistribution in mouse S180 cells xenografted Kunming mouse stomach at 10 to 20 uCi, iv after 5 mins by gamma counting; type: ADME, organism-based, CCRF S-180; conditions: in vivo; summary of the method: as §1
[24] = test system: Plasma; experiment: Metabolic stability in mouse plasma at 100 to 150 uCi after 3 hrs by HPLC analysis; type: ADME, cell-free
Summary of the method: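 Radiotracer (100–150 µCi, 50 µL) incubated in 0.5 mL mouse plasma for 3 h. Plasma then mixed with 1 mL CH3CN and centrifuged 5 min at 13,200 rpm. Supernatant passed through a C18 Sep-Pak and analysed by HPLC.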

Row | Drug uptake [1] [% ID/g] | Ratio [2] | Drug uptake [3] [% ID/g] | Drug uptake [4] [% ID/g] | Drug uptake [5] [% ID/g] | Drug uptake [6] [% ID/g] | Drug uptake [7] [% ID/g] | Drug uptake [8] [% ID/g] | Drug uptake [9] [% ID/g] | Drug uptake [10] [% ID/g] | Drug uptake [11] [% ID/g] | Ratio [12] | Drug uptake [13] [% ID/g] | Drug uptake [14] [% ID/g] | Ratio [15] | Drug uptake [16] [% ID/g] | Ratio [22] | SMILES | further results
1 | 2.6 | 0.81 | 2.5 | 0.61 | 3.24 | 1.52 | 0.23 | 0.54 | 1.27 | 1.14 | 0.22 | 1.02 | 0.25 | 0.2 | 0.53 | 6.27 | – | OC[C@H]1O[C@@H](O)[C@H]([18F])[C@@H](O)[C@@H]1O [FLUDEOXYGLUCOSE-F18] | –
2 | 4.48 | 1.28 | 2.66 | 7.4 | 1.08 | 8.33 | 2.53 | 4.2 | 2.28 | 1.22 | 1.55 | 7.15 | 1.1 | 0.38 | 2.21 | 0.26 | 1.09 | CCCc1nc2c(C)cc(C(=O)O)cc2n1CC[18F] | logD at 5 min [17]: -0.5; Drug uptake [18]: 4.33 % ID/g; Drug uptake [19]: 1.14 % ID/g; Drug uptake [20]: 3.23 % ID/g; Drug uptake [21]: 3.87 % ID/g; Drug uptake [23]: 5.52 % ID/g; Stability [24]: Stable
3 | 5.89 | 0.72 | 3.41 | 2.38 | 3.14 | 16.8 | 4.23 | 3.75 | 2.08 | 3.34 | 3.56 | 2.92 | 1.29 | 1.22 | 2.1 | 0.94 | 1.02 | N[C@@H](Cc1ccc(OCC[18F])cc1)C(=O)O [FLORETYROSINE F18] | –
